One compound from ChEMBL document CHEMBL5329221, “A covalent fragment-based strategy targeting a novel cysteine to inhibit activity of mutant EGFR kinase” (RSC Med Chem, 2023) can be followed below.

As a reminder, the inhibition is the drop in the measured response relative to a control, in per cent. For orientation: IC50 means the midpoint of a concentration-inhibition curve.

SMILES strings stand for the structures.

Experiment [1] deals with T1, Tyrosine-protein kinase JAK3 (Homo sapiens) (UniProt P52333).
T1 sequence (whole entry): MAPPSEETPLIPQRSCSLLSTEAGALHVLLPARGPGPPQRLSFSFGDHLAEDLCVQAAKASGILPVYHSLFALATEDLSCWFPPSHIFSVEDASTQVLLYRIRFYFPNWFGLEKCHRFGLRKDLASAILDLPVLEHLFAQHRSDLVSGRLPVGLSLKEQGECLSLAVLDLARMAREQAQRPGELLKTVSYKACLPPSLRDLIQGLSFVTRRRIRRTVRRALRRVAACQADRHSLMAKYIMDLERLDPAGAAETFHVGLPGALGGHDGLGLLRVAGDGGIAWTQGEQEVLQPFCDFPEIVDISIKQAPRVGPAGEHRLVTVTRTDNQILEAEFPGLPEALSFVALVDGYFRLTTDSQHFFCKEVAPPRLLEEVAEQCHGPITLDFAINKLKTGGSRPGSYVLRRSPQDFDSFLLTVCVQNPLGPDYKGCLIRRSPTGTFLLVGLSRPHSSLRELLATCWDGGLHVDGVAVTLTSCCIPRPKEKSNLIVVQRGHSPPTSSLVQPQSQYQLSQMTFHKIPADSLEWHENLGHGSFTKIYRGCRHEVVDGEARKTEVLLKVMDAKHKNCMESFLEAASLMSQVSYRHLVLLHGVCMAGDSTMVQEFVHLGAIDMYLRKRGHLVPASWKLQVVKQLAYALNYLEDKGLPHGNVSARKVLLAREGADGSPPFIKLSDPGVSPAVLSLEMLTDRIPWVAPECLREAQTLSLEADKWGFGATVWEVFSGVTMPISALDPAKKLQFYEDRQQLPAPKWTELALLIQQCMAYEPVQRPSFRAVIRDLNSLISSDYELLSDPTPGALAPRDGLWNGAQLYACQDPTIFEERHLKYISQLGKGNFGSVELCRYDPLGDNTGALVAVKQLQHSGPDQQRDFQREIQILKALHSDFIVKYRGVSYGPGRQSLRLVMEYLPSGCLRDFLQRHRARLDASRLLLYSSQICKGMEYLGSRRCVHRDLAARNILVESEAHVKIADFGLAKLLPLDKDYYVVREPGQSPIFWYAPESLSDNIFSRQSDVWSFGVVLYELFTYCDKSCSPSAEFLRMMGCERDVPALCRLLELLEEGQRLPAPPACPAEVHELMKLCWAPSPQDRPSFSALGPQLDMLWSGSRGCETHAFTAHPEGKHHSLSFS
The experiment is described as follows: Inhibition of human JAK3 assessed as decrease in substrate phosphorylation using Srctide as substrate preincubated for 15 mins followed by substrate addition in presence of 1mM of ATP and measured after 45 mins by microplate reader analysis. The note with it: time 60.0 min. In short, it runs like this: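 JAK3 at 50 ng/mL was preincubated 15 min with 1 µM compound in 100 mM HEPES pH 7.4, 0.003% Brij-35, 0.004% Tween-20, 1 mM DTT. Then 1 mM ATP, 1.5 µM Srctide and 10 mM MgCl2 were added for 45 min. Mobility-shift read.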

Experiment [2] has as its target T2, Epidermal growth factor receptor (Homo sapiens, UniProt P00533, C797S/L858R/T790M). In words: Inhibition of N-terminal His6-tagged human EGFR L858R/T790M/C797S mutant expressed in Sf9 cells assessed as decrease in substrate phosphorylation using Srctide as substrate preincubated for 20 mins followed by substrate addition in presence of 1mM of ATP and measured after 45 mins by microplate reader analysis. In short, it runs like this: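 Compound in DMSO was preincubated 0, 20 or 60 min with 250 pg/µL EGFR_TM (residues 694-1022) in 20 mM HEPES pH 7.4, 5 mM MgCl2, 1 mM MnCl2, 0.003% Brij-35, 0.004% Tween-20, 2 mM DTT. […] EDTA stop; phosphorylation read by mobility-shift chip, ex 488/em 530 nm.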

Experiment [3] concerns the target T2, Epidermal growth factor receptor. In words: Inhibition of N-terminal His6-tagged human EGFR L858R/T790M/C797S mutant expressed in Sf9 cells assessed as decrease in substrate phosphorylation using Ulight-JAK1 peptide as substrate incubated for 1.5 hrs in presence of ATP by TR-FRET based LANCE Ultra kinase assay. The gist of the method:
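LANCE Ultra TR-FRET assay with 0.25 nM EGFR_TM, 1 µM ATP, 50 nM ULight-JAK1 peptide, 50 mM HEPES pH 7.5, 10 mM MgCl2, 5 mM MnCl2, 1 mM DTT, 0.015% Brij35, 5% DMSO, 1.5 h at 23°C. EDTA stop, Eu-anti-pTyr PT66, 1 h. Signal is the 665/620 nm ratio, normalised to no-protein controls. IC50 from a four-parameter fit, otherwise % inhibition at the top concentration.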
Background: Time-resolved FRET reads energy transfer from a long-lived donor to a nearby acceptor.

Experiment [4] deals with Epidermal growth factor receptor (Homo sapiens) (UniProt P00533). In words: Inhibition of wild type human EGFR assessed as decrease in substrate phosphorylation using Srctide as substrate preincubated for 15 mins followed by substrate addition in presence of 1mM of ATP and measured after 45 mins by microplate reader analysis. The note with it: time 60.0 min. In short, it runs like this:
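Wild-type EGFR at 800 ng/mL was preincubated 15 min with 1 µM compound in 100 mM HEPES pH 7.4, 0.003% Brij-35, 0.004% Tween-20, 1 mM DTT. Then 1 mM ATP, 1.5 µM Srctide, 10 mM MgCl2 and 10 mM MnCl2 were added for 45 min. Mobility-shift read.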

T2 sequence (P00533 25-1210 T790M/C797S/L858R limits assumed): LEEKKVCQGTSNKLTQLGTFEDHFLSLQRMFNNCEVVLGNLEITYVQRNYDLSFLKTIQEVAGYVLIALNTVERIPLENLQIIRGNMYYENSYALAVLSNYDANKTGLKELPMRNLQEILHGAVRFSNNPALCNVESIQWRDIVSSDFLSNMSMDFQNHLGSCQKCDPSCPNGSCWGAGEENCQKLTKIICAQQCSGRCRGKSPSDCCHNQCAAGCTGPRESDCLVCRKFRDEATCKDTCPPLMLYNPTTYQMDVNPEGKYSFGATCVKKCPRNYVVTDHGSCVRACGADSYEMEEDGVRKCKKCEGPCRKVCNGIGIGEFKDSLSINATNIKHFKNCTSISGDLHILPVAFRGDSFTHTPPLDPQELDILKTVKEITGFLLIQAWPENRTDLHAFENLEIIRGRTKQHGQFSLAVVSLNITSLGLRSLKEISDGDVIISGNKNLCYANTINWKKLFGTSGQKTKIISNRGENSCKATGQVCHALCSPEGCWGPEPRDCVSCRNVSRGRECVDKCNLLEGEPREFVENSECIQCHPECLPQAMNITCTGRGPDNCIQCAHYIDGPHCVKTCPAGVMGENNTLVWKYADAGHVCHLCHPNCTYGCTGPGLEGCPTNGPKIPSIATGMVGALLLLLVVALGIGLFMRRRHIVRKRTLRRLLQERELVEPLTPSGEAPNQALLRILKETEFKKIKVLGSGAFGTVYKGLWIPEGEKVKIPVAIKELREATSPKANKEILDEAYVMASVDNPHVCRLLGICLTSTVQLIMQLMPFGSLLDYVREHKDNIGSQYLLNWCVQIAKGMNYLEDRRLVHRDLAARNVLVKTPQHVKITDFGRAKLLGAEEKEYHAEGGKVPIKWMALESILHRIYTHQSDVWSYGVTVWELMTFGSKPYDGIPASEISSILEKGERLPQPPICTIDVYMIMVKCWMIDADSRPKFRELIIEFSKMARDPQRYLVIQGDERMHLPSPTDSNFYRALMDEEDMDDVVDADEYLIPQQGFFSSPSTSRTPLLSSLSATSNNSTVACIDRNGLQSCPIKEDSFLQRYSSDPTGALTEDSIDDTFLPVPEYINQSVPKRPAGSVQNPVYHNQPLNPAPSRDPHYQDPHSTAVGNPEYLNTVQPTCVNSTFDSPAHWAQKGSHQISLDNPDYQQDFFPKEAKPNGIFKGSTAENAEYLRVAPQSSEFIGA
Chain of Epidermal growth factor receptor (Homo sapiens) (P00533 whole entry): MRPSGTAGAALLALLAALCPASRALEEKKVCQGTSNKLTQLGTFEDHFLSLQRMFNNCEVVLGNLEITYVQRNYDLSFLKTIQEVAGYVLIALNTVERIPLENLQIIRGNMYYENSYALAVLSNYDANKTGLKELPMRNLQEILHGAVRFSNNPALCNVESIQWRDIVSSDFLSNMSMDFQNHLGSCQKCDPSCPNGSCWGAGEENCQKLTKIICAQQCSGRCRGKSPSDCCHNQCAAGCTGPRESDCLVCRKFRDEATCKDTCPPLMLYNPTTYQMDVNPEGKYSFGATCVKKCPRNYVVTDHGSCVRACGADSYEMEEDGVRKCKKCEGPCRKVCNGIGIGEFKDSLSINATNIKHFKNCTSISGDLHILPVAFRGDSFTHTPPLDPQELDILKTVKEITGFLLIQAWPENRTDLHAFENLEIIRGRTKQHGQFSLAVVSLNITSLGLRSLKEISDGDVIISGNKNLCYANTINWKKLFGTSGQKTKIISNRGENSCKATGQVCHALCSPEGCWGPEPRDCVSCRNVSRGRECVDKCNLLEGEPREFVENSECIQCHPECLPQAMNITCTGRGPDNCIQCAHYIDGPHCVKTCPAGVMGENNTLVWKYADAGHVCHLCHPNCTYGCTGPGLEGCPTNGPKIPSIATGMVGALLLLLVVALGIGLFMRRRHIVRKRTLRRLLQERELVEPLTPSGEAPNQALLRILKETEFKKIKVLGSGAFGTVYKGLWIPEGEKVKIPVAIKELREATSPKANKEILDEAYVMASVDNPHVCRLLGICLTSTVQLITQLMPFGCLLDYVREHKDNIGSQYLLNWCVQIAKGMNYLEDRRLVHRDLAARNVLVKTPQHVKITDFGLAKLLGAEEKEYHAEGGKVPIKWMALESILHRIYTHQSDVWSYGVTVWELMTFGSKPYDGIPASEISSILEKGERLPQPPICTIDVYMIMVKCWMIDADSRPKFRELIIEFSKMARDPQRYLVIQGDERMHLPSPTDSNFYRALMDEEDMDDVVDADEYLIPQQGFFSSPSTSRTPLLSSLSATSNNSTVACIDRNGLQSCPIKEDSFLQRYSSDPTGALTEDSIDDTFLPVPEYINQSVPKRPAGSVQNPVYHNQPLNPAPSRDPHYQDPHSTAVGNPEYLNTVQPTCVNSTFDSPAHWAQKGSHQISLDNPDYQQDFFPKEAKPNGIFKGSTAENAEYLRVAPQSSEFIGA

For `C=CC(=O)Nc1cc(-c2cn(C)c3ccccc23)ncn1`, the inhibition in experiment [1] was 74.2%; in experiment [4], > 80%. Also, the concentration for half-maximal inhibition (IC50) in experiment [2] came to 251 nM; in experiment [3], 900 nM.
